According to ChEMBL document CHEMBL1817635, “Ellipticines and 9-acridinylamines as inhibitors of D-alanine:D-alanine ligase” (Bioorg Med Chem, 2011):
Converted amounts (≈) assume the structure as drawn.

Experiments:
[1] = tested on: Escherichia coli; assay: Antimicrobial activity against Escherichia coli 1411 after 18 hrs by broth microdilution method; format: functional; settings: Escherichia coli, 1411, 18 h
[2] = Inhibition of Escherichia coli DdlB assessed as residual activity of the enzyme assessed as orthophosphate formation after 20 mins by malachite green reagent method
[3] = tested on: Staphylococcus aureus; assay: Antimicrobial activity against Staphylococcus aureus SH1000 after 18 hrs by broth microdilution method; format: functional; settings: SH1000, 18 h
[4] = tested on: Escherichia coli; assay: Antimicrobial activity against AcrAB-deficient Escherichia coli SM1411 after 18 hrs by broth microdilution method; format: functional; settings: SM1411, 18 h
[5] = tested on: Staphylococcus aureus; assay: Antimicrobial activity against Staphylococcus aureus 8325-4 after 18 hrs by broth microdilution method; format: functional; settings: 8325-4, 18 h
How it was run: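 Broth microdilution MIC following British Society for Antimicrobial Chemotherapy guidelines, run against S. aureus […] 8325-4.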

[6] = tested on: Staphylococcus aureus; assay: Effect on membrane integrity in Staphylococcus aureus SH1000 at four times MIC after 10 mins by BacLight assay; format: functional
[7] = tested on: Escherichia coli; assay: Inhibition of Escherichia coli DdlB assessed as residual activity of the enzyme assessed as orthophosphate formation at 250 uM after 20 mins by malachite green reagent method
How it was run: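 Purified His-tagged E. coli DdlB, diluted in 50 mM Hepes pH 7.2 with 1 mM DTT. Reaction at 37 °C in 50 mM Hepes pH 8.0, 3.25 mM MgCl2, 6.5 mM (NH4)2SO4, D-Ala, ATP and 5% DMSO. Incubated 20 min, then malachite green reagent added and A650 read after 5 min. Duplicates, with parallel testing in 0.005% Triton X-114.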

Structure (SMILES)	MIC [1] [µg/mL]	IC50 [2] [µM]	MIC [3] [µg/mL]	MIC [4] [µg/mL]	MIC [5] [µg/mL]	Activity [7] [%]	Activity [6] [%]
COc1ccc2nc3cc(Cl)ccc3c(Nc3ccc(O)c(CN4CCN(C)CC4)c3)c2c1	> 256	162	–	64 (≈ 138 µM)	32 (≈ 69.1 µM)	–	48.7
COc1ccc2[nH]c3c(C)c4cc[n+](C)cc4c(C)c3c2c1.[I-]	256	65	32	8	–	–	16
CCN(CC)Cc1cc(Nc2c3ccc(Cl)cc3nc3c(OC)ccc(Cl)c23)ccc1O	> 256	119	> 256	> 256	–	40	–
C=CCc1cc(Nc2c3ccc(Cl)cc3nc3ccc(OC)cc23)cc(CN(CC)CC)c1O	> 256	161	32 (≈ 67.2 µM)	> 256	–	27	47.7
CCN(CC)Cc1cc(Nc2c3ccc(Cl)cc3nc3ccc(OC)cc23)ccc1O	256 (≈ 587 µM)	320	128 (≈ 294 µM)	128 (≈ 294 µM)	–	46	–
COc1ccc2c(c1)c1c(C)c3cnccc3c(C)c1n2CCCN	32 (≈ 96 µM)	70	–	8 (≈ 24 µM)	32 (≈ 96 µM)	–	–
COc1ccc2c(c1)c1c(C)c3cnccc3c(C)c1n2C	–	184	–	–	–	–	–
COc1ccc2nc3cc(Cl)ccc3c(Nc3ccc(C(O)CCN(C)C)cc3)c2c1 (configuration not stated)	> 256	135	256 (≈ 587 µM)	128 (≈ 294 µM)	–	38	–
COc1ccc2nc3cc(Cl)ccc3c(Nc3ccc(O)c(CN4CCCC4)c3)c2c1	256 (≈ 590 µM)	102	64 (≈ 147 µM)	256 (≈ 590 µM)	–	20	–
Cc1c2c[n+](C)ccc2c(C)c2c1c1cc(Br)ccc1n2C.[I-]	32	36	2	1	–	–	42.4
CCCCCCCCN(CCCCCCCC)Cc1cc(Nc2c3ccc(Cl)cc3nc3ccc(OC)cc23)ccc1O	–	–	–	–	–	86	–
COc1cc2c(cc1CN(C)C)[nH]c1c3ccc(Cl)cc3ncc21	128 (≈ 377 µM)	–	256 (≈ 753 µM)	32 (≈ 94.2 µM)	–	–	–
COc1cc(Nc2c3ccc(Cl)cc3nc3ccc(OC)cc23)c2ncccc2c1	> 256	32	> 256	> 256	–	25	–
COc1ccc2nc3cc(Cl)ccc3c(NCCNc3c4ccc(Cl)cc4nc4ccc(OC)cc34)c2c1	–	–	–	–	–	27	–
COc1ccc2nc3cc(Cl)ccc3c(Nc3ccc(O)c(CN(CCCl)CCCl)c3)c2c1	–	–	–	–	–	22	–
CC(=O)[O-].COc1ccc2[nH]c3c(C)c4cc[n+](C)cc4c(C)c3c2c1	256	89	64	4	–	–	–
CCN(CC)Cc1cc2[nH]c3c4ccc(Cl)cc4ncc3c2cc1OC.Cl.Cl.Cl	> 256	330	> 256	> 256	–	–	–
COc1cc(NCCCNc2c3ccc(Cl)cc3nc3ccc(OC)cc23)c2ncccc2c1	> 256	90	256 (≈ 541 µM)	> 256	–	13	–
CCN(CC)Cc1cc2[nH]c3c4ccc(Cl)cc4ncc3c2cc1OC	256 (≈ 696 µM)	623	256 (≈ 696 µM)	32 (≈ 87 µM)	–	–	–

Further lines, with some results ahead:

MIC [1] [µg/mL]	IC50 [2] [µM]	MIC [3] [µg/mL]	MIC [4] [µg/mL]	MIC [5] [µg/mL]	Activity [7] [%]	Structure (SMILES)	Activity [6] [%]
> 256	90	> 256	> 256	–	–	Cc1c2cnccc2c(C)c2c1c1ccc(F)cc1n2C	–
–	297	–	–	–	–	Cc1c2cnccc2c(C)c2c1c1cc(Br)ccc1n2C	–
> 256	125	8 (≈ 29.2 µM)	> 256	–	–	CCc1cccc2c1[nH]c1c(C)c3ccncc3c(C)c12	34.2
> 256	60	> 256	> 256	–	–	COc1ccc2[nH]c3c(C)c4ccncc4c(C)c3c2c1	–
16	23	8	4	–	–	Cc1c2cc[n+](C)cc2c(C)c2c1[nH]c1ccc(Br)cc12.[I-]	29.8
64	46	16	4	–	–	Cc1c2cc[n+](C)cc2c(C)c2c1[nH]c1ccccc12.[I-]	37.3
16 (≈ 61 µM)	192	8 (≈ 30.5 µM)	8 (≈ 30.5 µM)	–	–	Cc1c2ccncc2c(C)c2c1[nH]c1ccc(O)cc12	71.9
> 256	64	> 256	4	–	–	Cc1c2cc[n+](C)cc2c(C)c2c1[nH]c1cc(F)ccc12.[I-]	–
> 256	103	4 (≈ 15.1 µM)	8 (≈ 30.3 µM)	–	–	Cc1c2ccncc2c(C)c2c1[nH]c1cc(F)ccc12	42.8
> 256	86	16 (≈ 49.2 µM)	16 (≈ 49.2 µM)	–	–	Cc1c2ccncc2c(C)c2c1[nH]c1ccc(Br)cc12	49.6
